Assay results as given in ChEMBL document CHEMBL1123934, “Indazoles as indole bioisosteres: synthesis and evaluation of the tropanyl ester and amide of indazole-3-carboxylate as antagonists at the serotonin 5HT3 receptor” (J Med Chem, 1987).

How the values were obtained:
Format in all cases: functional
[1] = target: T1, Serotonin 3 (5-HT3) receptor (Rattus norvegicus) (UniProt P35563+Q9JJ16); assay: The compound was evaluated for the inhibition of the von Bezold-Jarisch reflex in rat administered orally
Method in brief: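 Overnight-fasted rats gavaged with compound (free base in ≤1% HCl, 5 mL/kg). Urethane anesthesia 45 min later. Serotonin bolus 0.03 mg/kg iv 15 min after anesthesia. Saline-dosed rats as controls. Percent inhibition of reflex bradycardia at three doses, n ≥ 3 each. ED50 from mean values.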

[2] = target: T1, Serotonin 3 (5-HT3) receptor (Rattus norvegicus); assay: Selectivity ratio of peroral vs intravenous delivery
[3] = target: T1, Serotonin 3 (5-HT3) receptor (Rattus norvegicus); assay: The compound was evaluated for the inhibition of the von Bezold-Jarisch reflex in rat administered intravenously
Method in brief: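 Urethane-anesthetized rats; serotonin bolus 0.03 mg/kg iv (femoral vein) gives control reflex bradycardia. After heart rate returns to baseline (within 5 min), test compound iv as free base in dilute acid (≤1% HCl). Serotonin challenge repeated after 15 min. Percent inhibition of bradycardia at three doses, n ≥ 3 each. ED50 from mean values.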

SMILES | ED50 [1] [mg/kg] | Ratio [2] | ED50 [3] [mg/kg]
CN1C2CCC1CC(OC(=O)c1[nH]nc3ccccc13)C2 (stereo unspecified) | 0.2 | 66 | 0.003
CN1C2CCC1CC(NC(=O)c1n[nH]c3ccccc13)C2 (stereo unspecified) | 0.02 | 10 | 0.002
CN1C2CCCC1CC(NC(=O)c1nn(C)c3ccccc13)C2 (stereo unspecified) |  | 15 | 
CN1C2CCC1CC(NC(=O)c1c3ccccc3nn1C)C2 (stereo unspecified) |  |  | > 0.01
CN1[C@@H]2CC[C@H]1C[C@@H](OC(=O)c1c[nH]c3ccccc13)C2 | 0.2 | 50 | 0.004
